RTF Ca sens act: cardiac RTF calcium sensitivity activators, primary screen, biochemical, IANBD-TnC fluorescence, EC20 calcium; 340,000 tested, 0.24% active; AID 493008, 2010; Troponin I, cardiac muscle (Homo sapiens) + Troponin T, cardiac muscle (Homo sapiens) + …; activation, % at 7.2 µM; IANBD-labeled TnC RTF fluorescence at EC20 calcium; 0% EC20 calcium, 100% full calcium;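 active = activation above the mean over all tested compounds plus 3 SD, cut at about 30% in these data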;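 note: rise in fluorescence read as greater calcium sensitivity of cardiac thin filaments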
SUMO Mot1 rescue: yeast Mot1-301 growth rescue at high temperature, primary screen, SUMOylation pathway inhibitor project, S. cerevisiae, ATP luminescence, 38.5C; S. cerevisiae Mot1-301 growth rescue; percent above DMSO median, 100 means doubled; growth rescue, % at 18.8 µM; 320,000 tested, 1% active; AID 2716, 2010;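 active = every valid replicate shows activation above 250% relative to neutral control wells; inactive = the rest, any valid replicate at or below 250%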;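 note: OY570 slx delta 5 strain wells were the positive control but not used for scaling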
RTF Ca sens inh: cardiac RTF calcium sensitivity inhibitors, primary screen, biochemical, IANBD-TnC fluorescence, EC70 calcium | Troponin I, cardiac muscle (Homo sapiens) + Troponin T, cardiac muscle (Homo sapiens) + … | inhibition, % at 7.15 µM | IANBD-labeled cardiac RTF, Ca2+ fluorescence | 340,000 tested, 0.12% active | AID 493244, 2011;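 active = inhibition above the mean inhibition of all tested compounds plus 3 SD, cut at about 17% in these data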;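 note: assay run at fixed EC70 calcium of 1.6 mM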
UCH37 inh: inhibitors of human UCH37 deubiquitinase, primary screen, biochemical, Ub-AMC cleavage, fluorescence; Ubiquitin carboxyl-terminal hydrolase isozyme L5 (Homo sapiens), Q9Y5K5; purified proteasome/UCH37; AID 588478, 2011; 330,000 tested, 0.33% active; inhibition, % (concentration not given with the values);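 active = mean inhibition over replicate wells above about 20%, limit read from the data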;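 note: 0% = compound-free wells with enzyme and 100% = wells lacking proteasome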
Target sequence (Q9Y5K5 whole entry, looked up): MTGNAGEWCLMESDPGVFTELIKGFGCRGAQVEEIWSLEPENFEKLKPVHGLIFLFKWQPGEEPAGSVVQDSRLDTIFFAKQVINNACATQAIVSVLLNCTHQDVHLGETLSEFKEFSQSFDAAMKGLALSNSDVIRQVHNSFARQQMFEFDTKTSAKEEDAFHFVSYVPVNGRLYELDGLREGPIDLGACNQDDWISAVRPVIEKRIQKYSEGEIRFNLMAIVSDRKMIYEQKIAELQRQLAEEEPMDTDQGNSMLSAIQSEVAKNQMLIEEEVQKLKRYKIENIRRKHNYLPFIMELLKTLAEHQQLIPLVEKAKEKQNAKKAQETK
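assay system = human UCH37 enzyme supplied as purified proteasome complex | amount = proteasome at 0.15 nM in the dispensed enzyme solution | schedule = 30 min compound-proteasome preincubation then 25 min substrate reaction, room temperature | measured by = fluorescence, ex 355 nm, em 460 nm | benchmarks = no-proteasome wells (full inhibition) and compound-free wells (no inhibition)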
ARNT TACC3 PPI: disruptors of ARNT/TACC3 protein interaction, primary screen, biochemical, AlphaScreen, single concentration | AlphaScreen His-ARNT PAS-B/GST-TACC3 binding, luminescence; TACC3 fragment carries E629A point mutation | inhibition, % at 9.99 µM | 390,000 tested, 0.66% active | AID 623870, 2012;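 active = mean inhibition of replicates at least 50% and at least half of replicates each reaching 50%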;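 note: 0% = complete ARNT plus TACC3 wells and 100% = ARNT alone without TACC3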
Efflux pump mplx: inhibitors of Candida efflux pumps in yeast, primary screen, S. cerevisiae, Nile Red, multiplex. S. cerevisiae Candida pump triplex. inhibition, % at 10 µM. 330,000 tested, 0.44% active;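 active = plate passing quality check with inhibition over a set limit, or well fluorescence over plate mean plus 4 SD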;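 note: Nile Red retained in pooled yeast measured as flow cytometry median fluorescence; 0% = buffer negative control and 100% = Enniatin B positive control; higher means more Nile Red kept so more efflux inhibition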
UCH37 confirm: retest of human UCH37 deubiquitinase inhibitors, confirmation, biochemical, Ub-AMC cleavage rate, fluorescence; shares compounds with UCH37 inh; Proteasome-bound UCH37; inhibition, % at 20 µM; 480 tested, 27% active; AID 624100, 2012;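 active = average inhibition over replicates above about 50%, so the earlier screening hit is confirmed, limit read from the data; inactive = the rest, counted as false positives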;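 note: based on cleavage rate fitted by regression over a 30 min kinetic read; 0% = proteasome plus Ub-AMC and 100% = Ub-AMC without proteasome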
Active calls of the source: *; x = no result given. The list is not random: actives were taken first. Their share in the collection is about 2.1%.

SMILES	RTF Ca sens act	SUMO Mot1 rescue	RTF Ca sens inh	UCH37 inh	ARNT TACC3 PPI	Efflux pump mplx	UCH37 confirm
Cc1ccc2nc(-c3ccccc3)cc(C(=O)N3CCN(c4ccccc4O)CC3)c2c1	-22	-13	-7	3	-3	0	x
O=C(O)c1cccc(CN2C(=O)S/C(=C/c3ccccc3[N+](=O)[O-])C2=O)c1	-2	10	9	80*	8	0	35
CC1=C(C(=O)OCc2ccccc2)C(c2ccccc2Cl)NC(=O)N1CCCC(=O)O (centres undefined)	11	272	-10	41*	-4	0	9
N#C/C(=C\c1ccc(N2CCCCC2)o1)C(N)=O	56*	-5	-58	30*	3	0	26
CNC(=O)OCc1cccc(COC(=O)NC)n1	-1	2	-13	35*	-1	0	21
C[n+]1ccc(C=NNc2nc(Cl)c(C#N)c(Cl)c2Cl)cc1	x	x	x	25*	x	x	32
COc1ccc(N2C(=O)CC(Nc3ccc(C)cc3)C2=O)cc1 (centres undefined)	1	x	-2	0	17	0	x
CCOC(=O)C1=C(N)n2c(sc(=Cc3cccnc3)c2=O)=C(C#N)C1c1cccnc1 (centres undefined)	x	x	x	6	x	x	x
C/C(C=NNc1nc(C)cc(C)n1)=C\c1ccc(C(C)C)cc1	x	x	x	2	x	x	x
O=[N+]([O-])c1ccc(O)c(C=NNc2ccc(S(=O)(=O)O)cc2)c1	-5	x	3	25*	1	x	15
CCOc1cc(C=NNC(=O)c2ccc(C)nc2)cc([N+](=O)[O-])c1O	x	x	x	27*	x	x	24
O=S(=O)(NCc1ccc(F)cc1)c1ccccc1Br	-3	-7	-5	35*	-1	0	-11
CC1CN(CCc2ccccc2)C(C)CC1=NO (centres undefined)	x	x	x	3	x	x	x
COCCNC(=O)CSc1nc2cc(OC)c(OC)cc2c(=O)n1Cc1ccc(OC)cc1	-1	-2	-10	x	16	0	x
CCOc1ccc(C2/C(=C(\O)c3cccc(OC)c3)C(=O)C(=O)N2c2cc(C)on2)cc1OC (centres undefined)	-3	-7	4	49*	3	0	26
CC1(C)OC(c2ccccc2)=C/C(=C/C=Nc2ccccc2)O1	0	-8	-15	48*	4	0	-18
CC(=NO)C1(C)N(O)C(C)(C)C(c2ccco2)=[N+]1[O-] (centres undefined)	x	x	x	-3	x	x	x
COc1ccc(CN2CCNC(=O)C2CC(=O)NCCc2nc(C)c(C)s2)c(OC)c1 (centres undefined)	3	157	-2	-3	-6	0	x
CC(C)NC(=O)Nc1cccc2c1O[C@H](CN(C)C(=O)NC(C)C)[C@@H](C)CN([C@@H](C)CO)C2=O	x	x	x	x	-2	x	x
CCOC(=O)c1c(C)[nH]c(C(C)=NO)c1C	x	x	x	4	x	x	x
COC(=O)c1ccc(C=NNc2nc3ccccc3[nH]2)cc1	x	x	x	5	x	x	x
CN(C)c1ccc(/C=C/c2ccc3ccccc3[n+]2C)cc1	-2	-1	2	25*	29	29*	30
COc1cc(-c2nnc(NC(=O)c3ccc(S(=O)(=O)N4CCOCC4)cc3)o2)cc(OC)c1OC	x	1	x	6	x	0	x
Cc1cc(C)c[n+](C2=C([O-])c3ccccc3C(=O)/C2=N\S(=O)(=O)c2cccs2)c1	0	-9	2	27*	2	0	11
CCOc1cc(/C=C(/C#N)c2ccc(F)cc2)ccc1OCc1ccc(C(=O)O)o1	0	-2	2	10	35	0	x

Screening results deposited in PubChem by several laboratories.
